Measurements from ChEMBL document CHEMBL1255431, “Inhibitors of Leishmania GDP-mannose pyrophosphorylase identified by high-throughput screening of small-molecule chemical library” (Antimicrob Agents Chemother, 2010).
Calls of active or inactive are those of the source. The rule behind the calls is not given here.

How the values were obtained:
Leishmania major [1] = test: Antileishmanial activity Leishmania major V121 amastigotes; assay type: functional, organism-based
Procedure, shortened: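 Ex vivo amastigotes purified from lesions of L. major-infected CBA nu/nu mice, resuspended in M199. Exposed 24 h to 2-fold dilutions from 100 μM to 49 nM. 10^6 parasites per well, in duplicate. Viability by CellTiter blue, read at 550 nm with 630 nm reference. IC50 against nontreated controls.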

[2] = Inhibition of Leishmania major recombinant GDP-mannose pyrophosphorylase expressed in Escherichia coli […] by fluorescence assay
Procedure, shortened: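 Recombinant His6-tagged L. major GDP-MP, expressed in E. coli BL21(DE3)pLysS and purified on Talon resin. Buffer: 25 mM Tris-HCl pH 7.5, 4 mM MgCl2, 150 mM NaCl, 0.02% Tween 20, 0.4 mg/ml OVA. Final 5 μM M-1-P and 1.3 μM GTP, with inorganic pyrophosphatase coupling. Pi detected by MDCC phosphate sensor, Ex430/Em480, read each minute for 10 min.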

Leishmania major [3] = test: Antileishmanial activity Leishmania major V121 promastigotes infected in mouse bone marrow-derived macrophage assessed as mild inhibition of cell invasion at 30 uM after 48 hrs by microscopy; assay type: functional, organism-based
Leishmania major [4] = test: Antileishmanial activity Leishmania major V121 amastigotes infected in mouse bone marrow-derived macrophage assessed as inhibition of parasite proliferation after 48 hrs by Giemsa staining; assay type: functional, organism-based
Procedure, shortened: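 Intracellular proliferation format in mouse bone marrow-derived macrophages, with amastigotes used for infection. Infected cells on duplicate coverslips exposed to compound for 48 h, then washed, methanol-fixed and Giemsa-stained. Percentage of infected cells counted microscopically.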

[5] = Cytotoxicity against HFF by Cell titer blue assay; assay type: cell-based; settings: human, HFF cells
Procedure, shortened: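 Primary human foreskin fibroblasts grown in DMEM with 10% HI-FBS, 37°C, 5% CO2. Compound toxicity measured by CellTiter blue viability, concentrations up to 100 μM.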

Leishmania major [6] = test: Antileishmanial activity Leishmania major V121 promastigotes infected in mouse bone marrow-derived macrophage assessed as inhibition of cell invasion after 48 hrs by microscopy; assay type: functional, organism-based
Leishmania major [7] = test: Antileishmanial activity Leishmania major V121 amastigotes isolated from infected […] CBA nu/nu at 10 to 30 uM after 48 hrs by microscopy; assay type: functional, organism-based
Leishmania major [8] = test: Antileishmanial activity Leishmania major V121 amastigotes infected in mouse bone marrow-derived macrophage assessed as inhibition of cell invasion after 48 hrs by microscopy; assay type: functional, organism-based
[9] = Cytotoxicity against mouse bone marrow-derived macrophages at 30 uM after 48 hrs by Cell titer blue assay; assay type: cell-based; settings: macrophage
Leishmania major [10] = test: Antileishmanial activity Leishmania major V121 amastigotes isolated from infected […] CBA nu/nu at 10 to 40 uM after 48 hrs by microscopy; assay type: functional, organism-based
Leishmania major [11] = test: Antileishmanial activity Leishmania major V121 amastigotes infected in mouse bone marrow-derived macrophage assessed as mild inhibition of cell invasion at 30 uM after 48 hrs by microscopy; assay type: functional, organism-based
Leishmania major [12] = test: Antileishmanial activity Leishmania major V121 amastigotes isolated from infected […] CBA nu/nu after 48 hrs by microscopy; assay type: functional, organism-based
Leishmania major [13] = test: Antileishmanial activity Leishmania major V121 promastigotes infected in mouse bone marrow-derived macrophage assessed as complete inhibition of cell invasion at 30 uM after 48 hrs by microscopy; assay type: functional, organism-based
Leishmania major [14] = test: Antileishmanial activity Leishmania major V121 amastigotes infected in mouse bone marrow-derived macrophage assessed as complete inhibition of cell invasion at 30 uM after 48 hrs by microscopy; assay type: functional, organism-based
Leishmania major [15] = test: Antileishmanial activity Leishmania major V121 promastigotes infected in mouse bone marrow-derived macrophage assessed as inhibition of cell invasion at 10 uM after 48 hrs by microscopy; assay type: functional, organism-based

SMILES | IC50 (Leishmania major [1]) | IC50 [2] | inhibition (Leishmania major [3]) | IC50 (Leishmania major [4]) | CC50 [5] | further results
C[C@@H]1[C@H](O)[C@@H](C)/C=C/C=C/C=C/C=C/C=C/C=C/C=C/[C@H](O[C@@H]2O[C@H](C)[C@@H](O)[C@H](N)[C@@H]2O)C[C@@H]2O[C@](O)(C[C@@H](O)C[C@@H](O)[C@H](O)CC[C@@H](O)C[C@@H](O)CC(=O)O[C@H]1C)C[C@H](O)[C@H]2C(=O)O [AMPHOTERICIN B] | 1.6 µM | – | – | 0.5 µM | – | –
CN1CCN(c2ccnc3cc(Cl)ccc23)CC1 | > 100 µM | – | Active | – | – | –
Clc1ccc2c(N3CCN(Cc4ccccc4)CC3)ccnc2c1 | 62.2 µM | – | Active | > 30 µM | – | inhibition (Leishmania major [6]): Dose-dependent effect; Activity (Leishmania major [7]): Active; inhibition (Leishmania major [8]): Dose-dependent effect
CCn1nc(C)cc1-c1nnc2sc(Cc3c(F)cccc3Cl)nn12 | > 100 µM | 1.05 µM | Active | – | – | –
Cc1cc(C)nc(SCc2nn3c(-c4ccccc4)nnc3s2)n1 | > 100 µM | 3.95 µM | Active | – | – | –
CCOC(=O)C/C(=N/O)c1nnn[nH]1 | > 100 µM | 7.28 µM | Active | – | – | –
COc1ccc(-c2csc3c2C2=NCCN2C=N3)cc1OC | > 100 µM | 7.54 µM | Active | – | – | –
CC(C)(C)c1ccc(CN2CCN(c3ccnc4cc(Cl)ccc34)CC2)cc1 | 62.3 µM | 0.58 µM | – | 21.9 µM | > 100 µM | Activity (Leishmania major [10]): Active; inhibition (Leishmania major [4]): Dose-dependent effect; inhibition (Leishmania major [6]): Dose-dependent effect; inhibition (Leishmania major [11]): Active; Activity (Leishmania major [12]): Active; inhibition (Leishmania major [8]): Dose-dependent effect; inhibition (Leishmania major [13]): Active
CCc1nnc(N2C(=O)C3C4C=CC(C4)C3C2=O)s1 (stereo not given) | > 100 µM | 3.53 µM | Active | – | – | –
Cc1ccc2[nH]c(CCC3CCCCC3)nc2c1 | 23.7 µM | 1.56 µM | Active | – | > 100 µM | Activity [9]: Toxic
CCCc1cc(-c2nn3c(-c4ccccc4)nnc3s2)n(CC)n1 | > 100 µM | 1.26 µM | Active | – | – | –
COC(=O)c1c(O)c(C#N)c2n(c1=O)CCc1cc(OC)c(OC)cc1-2 | 52.6 µM | 2.44 µM | Active | > 30 µM | > 100 µM | inhibition (Leishmania major [14]): Active
Clc1ccc2c(N3CCN(Cc4ccc(-c5ccccc5)cc4)CC3)ccnc2c1 | 32.6 µM | – | Active | 11.7 µM | > 100 µM | IC50 (Leishmania major [6]; V121, 48 h): 17.6 µM

Second part, led by results:

IC50 (Leishmania major [1]) | IC50 [2] | SMILES | inhibition (Leishmania major [3]) | IC50 (Leishmania major [4]) | CC50 [5] | further results
> 100 µM | 4.45 µM | COc1ccc(-c2nnc3sc(-c4ccc(F)cc4)nn23)cc1 | Active | – | – | –
> 100 µM | 2.93 µM | Clc1ccc(C2=NN3C(c4ccccc4)=NNC3S2)c(Cl)c1 (stereo not given) | Active | – | – | –
73.4 µM | 4.12 µM | CN(C)Cc1c(O)ccc2c(=O)c(-c3cnn(-c4ccccc4)c3)coc12 | Active | > 30 µM | > 100 µM | –
25.1 µM | 5.75 µM | Cc1ccc(N2NC(=O)/C(=C/c3cc4c(cc3Cl)OCO4)C2=O)cc1C | Active | > 30 µM | > 100 µM | –
96.8 µM | 5.53 µM | Cc1ccc2c(n1)[nH]c1ccccc12 | Active | > 30 µM | > 100 µM | –
– | 5.31 µM | COc1ccc(CCC2=Nc3ccccc3S(=O)(=O)N2)cc1 | Active | – | – | –
> 100 µM | 8.25 µM | COc1ccc2c(=O)c(C(=O)O)csc2c1 | Active | – | – | –
> 100 µM | 2.98 µM | Fc1cccc(Cl)c1Cc1nn2c(-c3ccccc3)nnc2s1 | Active | – | – | –
88.9 µM | 1.37 µM | CCn1nc(C)cc1-c1nnc2sc(-c3ccc(C)cc3)nn12 | Active | – | > 100 µM | Activity [9]: Toxic
78 µM | 0.49 µM | c1ccc2c(-c3cnc4n3CCS4)c[nH]c2c1 | Active | > 30 µM | > 100 µM | inhibition (Leishmania major [14]): Active
70.6 µM | – | Cc1ccc(C(=O)N2CCN(c3ccnc4cc(Cl)ccc34)CC2)cc1 | Active | > 30 µM | – | inhibition (Leishmania major [6]): Dose-dependent effect; inhibition (Leishmania major [15]): inactive; Activity (Leishmania major [7]): Active; inhibition (Leishmania major [8]): Dose-dependent effect
> 100 µM | 1.09 µM | Cc1ccccc1Cc1nnc2sc(-c3ccc(Cl)cc3)nn12 | Active | – | – | –
90.7 µM | 10.7 µM | Cc1ccc(/C=C2/C(=O)NN(c3ccc(F)cc3)C2=O)o1 | Active | > 30 µM | > 100 µM | –
